Assay outcomes as filed in PubChem.
MEKK3 PB1 HTS – modulators of MEKK3-MEK5 PB1 binding, primary screen, biochemical, wildtype MEKK3, multiplex bead flow cytometry, Alexa488-MEK5. bead-based flow cytometry, Alexa488-MEK5 binding to MEKK3; actives lie on both sides; 0 = blocked by unlabeled MEK5, 100 = vehicle. binding response (% of control), % at 10 µM. 1.4% of 290,000 active. AID 1529, 2009;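 active = binding response more than 3 SD above or below the average of its plate-row segment, actives on both sides; inconclusive = wells at one plate position flagged as instrument error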;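 note: Alexa488 bead fluorescence after subtracting the streptavidin-only scavenger bead signal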
Apaf1 inhib – inhibitors of human Apaf-1 apoptosome, primary screen, biochemical, DEVD-Rh110 fluorescence, uHTS | inhibition, % at 20 µM | reconstituted apoptosome caspase-3 activity | AID 489030, 2010 | 0.71% of 330,000 active; active = inhibition of at least 40% at 20 µM;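 note: plate controls were DMSO wells for no effect and DEVD-CHO caspase inhibitor wells for full effect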
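detection = Rh110 fluorescence intensity | test system = biochemical Apaf-1 apoptosome reconstitution | also added = cytochrome c and DEVD-Rh110 substrate | schedule = 30 min plus 50 min, RT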
MEKK2 WT-MEK5 – modulators of MEK5 binding to wildtype MEKK2, primary screen, biochemical, multiplex bead flow cytometry, Alexa488-MEK5; 1.1% of 290,000 active; Mitogen-activated protein kinase kinase kinase 2 (Homo sapiens), Q9Y2U5; Alexa488-MEK5 binding to MEKK2 WT; actives lie on both sides; binding response (% of control), % at 10 µM; AID 1531, 2009; in the data active = binding response below about 67% or above about 130%; inconclusive = no clear call, values can overlap the other calls; inactive = in between
UBC13 inh – UBC13 polyubiquitin chain formation inhibitors, primary screen, biochemical, TR-FRET, uHTS; 0.47% of 330,000 active; Ubiquitin-conjugating enzyme E2 N (Homo sapiens), P61088; inhibition, % at 20 µM; in the data active = inhibition above about 45%, passing the limit was not always enough; inconclusive = no clear call, values can overlap the other calls
Target sequence (P61088 whole entry, looked up): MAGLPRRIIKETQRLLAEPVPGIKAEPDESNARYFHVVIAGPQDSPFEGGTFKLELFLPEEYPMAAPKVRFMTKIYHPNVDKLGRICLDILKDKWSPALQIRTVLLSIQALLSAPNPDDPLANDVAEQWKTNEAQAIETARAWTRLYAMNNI
MEKK2mut PB1 HTS – MEK5 binding signal on mutant MEKK2 PB1, primary screen, biochemical, multiplex bead flow cytometry, Alexa488-MEK5; Alexa488-MEK5 binding to MEKK2 mutant; percent response, % at 10 µM; 0.35% of 290,000 active; AID 1530, 2009; in the data active = percent response above about 24%, passing the limit was not always enough
Casp3 UBC13 ctr – CASP3 inhibitor validation, counterassay for project on UBE2N polyubiquitination blockers, biochemical, one dose; shares compounds with UBC13 inh; Recombinant caspase-3, Caspase-Glo 3/7 luminescence, 60 min; inhibition, % at 20 µM; 4% of 1,400 active;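 active = mean inhibition across replicates above about 26%, limit read from the data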;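 note: plate controls were DMSO with caspase-3 for no effect and DMSO wells lacking enzyme for full effect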
Target sequence (P42574 whole entry, looked up): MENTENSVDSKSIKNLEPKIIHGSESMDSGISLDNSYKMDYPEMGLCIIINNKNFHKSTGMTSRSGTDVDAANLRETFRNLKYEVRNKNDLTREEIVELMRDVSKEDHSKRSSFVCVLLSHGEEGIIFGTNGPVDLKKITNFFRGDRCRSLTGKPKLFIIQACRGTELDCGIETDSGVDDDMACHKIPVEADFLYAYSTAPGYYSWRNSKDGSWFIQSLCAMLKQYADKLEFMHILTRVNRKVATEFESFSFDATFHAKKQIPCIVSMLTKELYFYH
UBC13 conf – UBC13 polyubiquitination inhibitors, single-point retest, confirmation, biochemical, TR-FRET, single concentration | shares compounds with UBC13 inh | inhibition, % at 10 µM | 68% of 1,400 active | AID 488859, 2010; in the data active = inhibition above about 45%; inconclusive = no clear call, values can overlap the other calls
An asterisk follows results filed as active; ? = inconclusive; nt = no result shown. This is a sample that favours compounds with a hit; in the whole collection about 2.9% have one here.

SMILES | MEKK3 PB1 HTS | Apaf1 inhib | MEKK2 WT-MEK5 | UBC13 inh | MEKK2mut PB1 HTS | Casp3 UBC13 ctr | UBC13 conf
CCCCn1c(-c2cccs2)nc2nc3ccccc3nc21 | 101 | 19 | 92 | 56* | -1 | -1 | 45*
O=C(COC(=O)c1cc(=O)[nH]c(=O)[nH]1)Nc1cccc(Cl)c1 | nt | 3 | nt | 66* | nt | 3 | 51*
C/C(=N/NC(=O)c1ccc(C(C)(C)C)cc1)c1ccccn1 | nt | 9 | nt | 51* | nt | 61* | 101*
Cc1cccc(OCc2n(CC(=O)OC3CC(C)CCC3C(C)C)c3ccccc3[n+]2C)c1 (centres undefined) | 103 | 50* | 183* | 59* | 30 | 6 | 92*
COC(=O)c1ccc(CSc2nc3ccccc3c(=O)n2-c2ccccc2)o1 | 102 | 17 | 96 | 8 | -2 | nt | nt
CC(=O)Nc1ccc(S(=O)(=O)Nc2ccccn2)cc1 | 96 | 0 | 91 | -6 | -13 | nt | nt
Cc1c(C)n2c(SCC(=O)N3CCCCC3)nnc2[nH]c1=O | nt | 2 | nt | 0 | nt | nt | nt
CC(=O)Nc1sc2c(c1-c1nc3ccccc3s1)CCN(C(C)C)C2 | 104 | 30 | 121 | 60* | 12 | 5 | 18
Cc1ccc(C(=O)Nc2cccc3ccccc23)cc1 | 104 | 3 | 102 | 6 | 4 | nt | nt
Cn1cnc(C(=O)N2CCc3ccccc3C2)c1C(=O)N1CCc2ccccc2C1 | nt | 12 | nt | 5 | nt | nt | nt
O=C(Cn1nnc(-c2cccs2)n1)NCc1ccccc1 | 102 | -4 | 97 | 8 | 2 | nt | nt
O=C(NC(=S)N(Cc1ccccc1)c1ccccn1)C1CC1 | 96 | -4 | 101 | 7 | 13 | nt | nt
NC1=NC[C@H](Cc2ccc(O)cc2)N1CCc1cc(C(F)(F)F)cc(C(F)(F)F)c1 | 89 | 28 | 94 | 52* | 8 | -6 | 33
O=C(NNC(=O)c1nn(-c2ccc(F)cc2)ccc1=O)c1ccc(Cl)cc1 | 91 | -17 | 93 | 71* | -3 | -3 | 88*
CCc1nn2c(=O)cc(COC(=O)c3cc(Cl)c(OC)c(OC)c3)nc2s1 | nt | 2 | nt | -8 | nt | nt | nt
CN(C)CCC(=O)C(Cc1ccccc1)c1ccccc1 (centres undefined) | nt | -17 | nt | 47* | nt | 4 | 40
Cc1ccc(NC(=O)c2cnc(SCC(=O)c3ccccc3)n(C)c2=O)cc1 | nt | 8 | nt | ? | nt | nt | nt
COCC1CCN(C(=O)C2CCC(=O)N(C3CCCCCC3)C2)CC1 (centres undefined) | 104 | -11 | 103 | -8 | -2 | nt | nt
Cc1cc(C)cc(N(C(=O)c2snc(C(N)=O)c2N)C(C(=O)NCC2CCCO2)c2ccc(C)o2)c1 (centres undefined) | 95 | 16 | 98 | 60* | 4 | 0 | 49*
CCc1ccc(OCCNc2cc(N3CCNC(C)C3)ccc2[N+](=O)[O-])cc1 (centres undefined) | nt | 75* | nt | 68* | nt | -4 | 55*
CCOC(=O)c1ccc(NC(=O)c2nc[nH]c2C(=O)NC2CCN(C(=O)OC(C)(C)C)CC2)cc1 | 85 | 12 | 81 | 92* | 6 | -1 | 92*
Cc1cccc(C)c1OCc1nnc(SCC(=O)NCCc2ccccc2)o1 | 103 | 7 | 99 | 92* | 1 | -5 | 3
CCCCOCCCNC(=O)c1ccc2c(c1)OCO2 | 105 | -33 | 110 | -2 | 4 | nt | nt
CC1CCN(CCNC(=O)c2ccc3c(=O)n(Cc4ccc(Cl)cc4)c(=S)[nH]c3c2)CC1 | 101 | 36 | 175* | 45* | 39* | -3 | 61*
O=C(NCCN1CCN(c2ccccc2)CC1)Nc1ccccc1Br | 102 | -2 | 105 | 2 | 1 | nt | nt
SMILES | MEKK3 PB1 HTS | Apaf1 inhib | MEKK2 WT-MEK5 | UBC13 inh | MEKK2mut PB1 HTS | Casp3 UBC13 ctr | UBC13 conf
CCN1CCN(c2cc(C)c3cc(NC(=S)NCc4cccs4)ccc3n2)CC1 | 89 | 7 | 133 | 5 | 4 | nt | nt
O=S(=O)(Nc1nc2ccccc2[nH]1)c1ccc(Cl)cc1 | 101 | 4 | 97 | 52* | 1 | -2 | 49*
CCCCC(=O)NCCNc1nc2c(c(=O)n(C)c(=O)n2C)n1Cc1ccc(F)cc1 | 104 | 0 | 101 | 5 | 1 | nt | nt
CCc1ccc(N(C(=O)c2snc(C(N)=O)c2N)C(C(=O)NC2CCCC2)c2ccco2)cc1 (centres undefined) | 101 | 8 | 95 | 63* | -1 | 0 | 67*
C#CCOCCOCCOCCNc1nc(N2CCN(C(=O)CCCCCCCCCCNC(=O)[C@@H](CCC(=O)O)n3cc(CCCCCN)nn3)CC2)nc(N2CCN(C(=O)CCCCCCCCCCNC(=O)[C@@H](CCC(=O)O)n3cc(CCCCCN)nn3)CC2)n1 | nt | 36 | nt | 45* | nt | 2 | 36
CC1(C)Cc2c(c(N3CCOCC3)nc3sc4c(=O)[nH]cnc4c23)CS1 | 93 | 11 | 94 | 50* | 0 | -2 | 54*
C[C@H](CO)N1C[C@H](C)[C@@H](CN(C)S(C)(=O)=O)Oc2ccc(NC(=O)c3ccncc3)cc2C1=O | nt | 9 | nt | -2 | nt | nt | nt
